Data as given in PubChem BioAssay AID2545 (The Scripps Research Institute Molecular Screening Center, 2010).
Activity calls are given as the source filed them.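 Rule for the calls: active = inhibition at or above 75%; inactive = inhibition below 75%.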

target: NADPH oxidase 1 (Homo sapiens) (UniProt Q9Y5S8); experiment: NOX1 inhibitors in transfected HEK293 cells, late-stage follow-up, orthogonal assay for NOX1 inhibitor project, cell-based, HEK/293, percent inhibition, luminescence (AID 2545); settings: NOX1-transfected HEK293, luminol ROS chemiluminescence; at 100 µM; hits give high values
Sequence (Q9Y5S8 whole entry, looked up): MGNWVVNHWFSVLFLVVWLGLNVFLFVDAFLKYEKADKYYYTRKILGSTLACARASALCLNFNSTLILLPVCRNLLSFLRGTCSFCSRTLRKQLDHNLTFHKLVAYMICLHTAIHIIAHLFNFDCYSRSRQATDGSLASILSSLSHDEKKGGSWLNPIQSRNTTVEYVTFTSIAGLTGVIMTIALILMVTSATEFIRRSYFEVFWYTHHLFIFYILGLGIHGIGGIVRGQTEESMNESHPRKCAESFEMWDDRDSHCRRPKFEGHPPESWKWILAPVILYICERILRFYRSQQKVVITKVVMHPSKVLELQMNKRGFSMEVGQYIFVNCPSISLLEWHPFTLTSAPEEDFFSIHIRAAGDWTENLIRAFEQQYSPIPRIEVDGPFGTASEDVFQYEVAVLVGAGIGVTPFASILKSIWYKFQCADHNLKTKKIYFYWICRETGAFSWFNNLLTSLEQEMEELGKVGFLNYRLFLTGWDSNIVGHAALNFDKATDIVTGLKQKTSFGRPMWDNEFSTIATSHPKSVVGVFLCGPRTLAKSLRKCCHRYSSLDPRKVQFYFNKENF
Procedure, shortened: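 Material: HEK293 cells transiently coexpressing Myc-tagged Nox1, NoxO1, NoxA1, constitutively active Rac1 Q61L / Probe or stimulus: luminol plus horseradish peroxidase, added after compound exposure / Schedule: compounds added 16 h post-transfection, 2 h before luminol/peroxidase / Detection: luminol chemiluminescence of intracellular ROS / Evaluation: % inhibition of ROS chemiluminescence / Repeats: singlicate, one well per compound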

Row | Structure (SMILES) | inhibition
1 | O=C(Oc1ccccc1N1CCOCC1)c1cccs1 | 40.4% (inactive)
2 | O=C(NNc1c([N+](=O)[O-])cc(C(F)(F)F)cc1[N+](=O)[O-])c1ccco1 | 5.79% (inactive)
3 | Cc1cc(Br)c(NC(=S)NNc2ccccc2)c(Br)c1 | 5.12% (inactive)
4 | O=C(N/N=C/c1ccc(O)cc1)N/N=C/c1ccc(O)cc1 | 83.4%
5 | COc1ccc(OC(=O)c2ccc3ncccc3c2)cc1 | -50.4% (inactive)
6 | O=c1[nH]nc(N2CCSCC2)[nH]1 | -55.4% (inactive)
7 | CC(C)C(=O)NNc1nc2c(c(=O)n(C)c(=O)n2C)n1Cc1ccc(Cl)cc1 | -18.6% (inactive)
8 | Cc1cc(S(=O)(=O)NNc2ncnc3c2cnn3C)c(C)cc1Cl | -0.65% (inactive)
9 | COc1ccccc1NNC(=O)c1cc(C(C)(C)C)nn1Cc1ccccc1 | 63.6% (inactive)
10 | COc1cccc(NC(=S)NNc2ccc([N+](=O)[O-])cc2)c1 | -84% (inactive)
11 | Cc1nc(C(F)(F)F)c(C(=O)NNc2ncc(C(F)(F)F)cc2Cl)s1 | 49.4% (inactive)
12 | COc1ccc(N(C)CC(=O)O)c(C(=O)O)c1 | -18.5% (inactive)
13 | CC1(C)CC(Nc2ccc(Nc3ccccc3)cc2)CC(C)(C)N1 | 104%
14 | CN(C)c1ccc(/C=N/Nc2c(Cl)cncc2Cl)cc1 | 100%
15 | Nc1nc(NCc2c(Cl)cccc2Oc2ccccc2)n[nH]1 | 2.15% (inactive)
16 | COc1cc2ncnc(NNC(=O)c3cccs3)c2cc1OC | 46.4% (inactive)
17 | O=C(Oc1ccccc1N1CCCCC1)c1sc2ccccc2c1Cl | 57.6% (inactive)
18 | NS(=O)(=O)c1ccc(NNC(=O)c2c(F)cccc2Cl)cc1 | -10.4% (inactive)
19 | Cc1cc(C(=O)NNc2cc(Cl)ccc2Cl)no1 | -23.5% (inactive)
20 | O=c1[nH]c2ccsc2c(=O)n1CCO | -0.39% (inactive)
21 | c1ccc2c(c1)Nc1nc3ccccc3nc1N2 | 79.5%

Row | Structure (SMILES) | inhibition
22 | COc1cc(-c2nc(-c3ccccc3)c(-c3ccccc3)[nH]2)ccc1O | 108%
23 | FC(F)(F)c1ccc2c(c1)Nc1ccccc1S2 | 107%
24 | CC(=O)Oc1ccc(OC(C)=O)c2c1[C@@H]1C=C[C@H]2CC1 | 1.35% (inactive)
25 | Cc1cc(Cl)ccc1NC(=S)NNC(=S)Nc1ccc(F)cc1 | 99.9%
26 | COc1cccc(NC(=S)NNC(=S)NC2CC3CCC2C3)c1 (stereo unspecified) | 106%
27 | CN(C)c1ccc(NC(=O)Nc2ccc(OCc3ccccc3)cc2)cc1 | 121%
28 | S=C(NNc1nccc(-c2cccnc2)n1)Nc1ccccc1 | -62.4% (inactive)
29 | COCCCNC(=S)NNC(=S)Nc1ccccc1 | 9.5% (inactive)
30 | O=c1c(Cl)c2oc3ccccc3nc-2c2ccccc12 | 52% (inactive)
31 | Nc1nc(NCc2ccccn2)n[nH]1 | 24.8% (inactive)
32 | Nc1nc(NCc2ccccc2OC(F)(F)F)n[nH]1 | 26.1% (inactive)
33 | ON/C=N/c1nnc(C(F)(F)F)s1 | 1.45% (inactive)
34 | Nc1nc(Nc2ccccc2)n[nH]1 | -15.1% (inactive)
35 | Cn1nc(-c2ccccc2)c(O)c(N=Nc2ccccc2)c1=O | -55.7% (inactive)
36 | O=C(NNc1c([N+](=O)[O-])cc(C(F)(F)F)cc1[N+](=O)[O-])c1ccccc1-n1cccc1 | 54.6% (inactive)
37 | Cc1noc(C)c1C(=O)Nc1ccc(N2CCOCC2)nc1N1CCOCC1 | -55.4% (inactive)
38 | COc1ccc(Cl)cc1NC(=O)Nc1ccc(N(C)C)cc1 | 100%
39 | CC(C)(C)c1csc(NNC(=O)c2ccc(Cl)cc2)n1 | -43.1% (inactive)
40 | Cn1cnc(S(=O)(=O)Nc2ccc(N3CCCCC3)cc2)c1 | 58.9% (inactive)
41 | CCOC(=O)C1=C(Nc2ccc(OC(C)=O)cc2)C(=O)N(C(C)(C)C)C1 | 2.42% (inactive)
